In ChEMBL document CHEMBL1138465, “N-aryl-oxazolidin-2-imine muscle selective androgen receptor modulators enhance potency through pharmacophore reorientation” (J Med Chem, 2009):
In brackets after ≈: the same amount, converted by molar mass.

Columns and labels:
Androgen receptor [1] = target: T1, Androgen receptor (Rattus norvegicus, UniProt P15207); assay: Agonist activity at rat androgen receptor expressed in mouse skeletal muscle C2C12 cells assessed as transcriptional activation after 24 hrs by androgen-specific response element driven luciferase reporter gene assay; format: functional, cell-based
T1 sequence (P15207 whole entry): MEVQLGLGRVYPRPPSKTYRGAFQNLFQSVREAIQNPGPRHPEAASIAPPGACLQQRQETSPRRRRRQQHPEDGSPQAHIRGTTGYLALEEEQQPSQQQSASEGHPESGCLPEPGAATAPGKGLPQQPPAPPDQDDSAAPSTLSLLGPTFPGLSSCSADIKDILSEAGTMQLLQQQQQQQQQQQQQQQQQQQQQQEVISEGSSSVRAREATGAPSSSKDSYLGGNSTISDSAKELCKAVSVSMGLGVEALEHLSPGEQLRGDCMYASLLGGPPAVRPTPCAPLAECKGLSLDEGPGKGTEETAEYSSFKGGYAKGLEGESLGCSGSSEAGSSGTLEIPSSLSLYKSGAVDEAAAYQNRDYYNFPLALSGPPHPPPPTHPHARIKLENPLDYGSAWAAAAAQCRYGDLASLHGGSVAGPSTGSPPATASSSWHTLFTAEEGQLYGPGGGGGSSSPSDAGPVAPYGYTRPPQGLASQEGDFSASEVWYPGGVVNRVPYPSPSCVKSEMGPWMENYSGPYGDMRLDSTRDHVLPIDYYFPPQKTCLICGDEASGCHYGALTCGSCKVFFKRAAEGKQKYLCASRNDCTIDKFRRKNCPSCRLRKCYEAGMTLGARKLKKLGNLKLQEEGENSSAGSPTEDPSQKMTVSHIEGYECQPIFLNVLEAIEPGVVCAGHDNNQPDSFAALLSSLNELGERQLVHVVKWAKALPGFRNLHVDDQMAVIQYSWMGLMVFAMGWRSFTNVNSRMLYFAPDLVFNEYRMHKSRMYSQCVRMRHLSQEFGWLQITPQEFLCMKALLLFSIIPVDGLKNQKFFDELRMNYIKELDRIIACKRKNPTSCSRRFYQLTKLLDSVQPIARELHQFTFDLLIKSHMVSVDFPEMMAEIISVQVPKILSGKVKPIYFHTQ

Androgen receptor [2] = target: T2, Androgen receptor (Homo sapiens, UniProt P10275); assay: Displacement of [3H[DHT from androgen receptor endogenously expressed in human MDA-MB-453 cells; format: cell-based
T2 sequence (P10275 whole entry): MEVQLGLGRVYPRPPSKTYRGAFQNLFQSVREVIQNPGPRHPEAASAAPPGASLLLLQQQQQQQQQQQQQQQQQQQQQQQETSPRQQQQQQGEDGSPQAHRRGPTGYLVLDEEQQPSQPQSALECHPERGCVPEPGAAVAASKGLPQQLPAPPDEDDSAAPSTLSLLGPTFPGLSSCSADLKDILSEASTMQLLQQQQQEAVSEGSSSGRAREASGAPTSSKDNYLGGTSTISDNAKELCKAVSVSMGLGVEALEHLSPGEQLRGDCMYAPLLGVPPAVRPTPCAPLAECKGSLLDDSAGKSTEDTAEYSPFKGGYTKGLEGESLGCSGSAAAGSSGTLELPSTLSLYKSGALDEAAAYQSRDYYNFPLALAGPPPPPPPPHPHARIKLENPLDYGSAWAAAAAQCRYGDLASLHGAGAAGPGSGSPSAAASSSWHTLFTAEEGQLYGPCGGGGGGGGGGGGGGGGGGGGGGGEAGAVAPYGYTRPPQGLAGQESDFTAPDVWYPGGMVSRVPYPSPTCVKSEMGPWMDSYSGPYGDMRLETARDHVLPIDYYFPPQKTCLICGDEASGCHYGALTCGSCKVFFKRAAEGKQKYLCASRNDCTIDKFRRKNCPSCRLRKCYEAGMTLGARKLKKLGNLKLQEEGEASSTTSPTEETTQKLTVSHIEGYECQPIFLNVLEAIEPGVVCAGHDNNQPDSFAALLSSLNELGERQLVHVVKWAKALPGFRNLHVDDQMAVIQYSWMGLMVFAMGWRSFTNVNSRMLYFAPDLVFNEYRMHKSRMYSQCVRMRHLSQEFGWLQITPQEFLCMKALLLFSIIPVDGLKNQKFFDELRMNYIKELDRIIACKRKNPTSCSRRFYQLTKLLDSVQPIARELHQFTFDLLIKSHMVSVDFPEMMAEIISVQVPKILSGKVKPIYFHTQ

Androgen receptor [3] = target: T1, Androgen receptor; assay: Intrinsic activity at rat androgen receptor expressed in mouse skeletal muscle C2C12 cells assessed as transcriptional activation after 24 hrs by androgen-specific response element driven luciferase reporter gene assay relative to control; format: cell-based
Rattus norvegicus [4] = assay: Anabolic activity in castrated male Harlan Sprague-Dawley rat assessed as intact growth of prostate at 0.3 mg/kg, po after 14 days; format: functional, Prostate gland
Rattus norvegicus [5] = assay: Anabolic activity in castrated male Harlan Sprague-Dawley rat assessed as intact growth of Levator ani muscle at 0.03 mg/kg, po after 14 days; format: functional
Rattus norvegicus [6] = assay: Anabolic activity in sc dosed castrated male Harlan Sprague-Dawley rat assessed as intact growth of prostate after 14 days; format: functional; conditions: Prostate gland, 336 h
Rattus norvegicus [7] = assay: Anabolic activity in castrated male Harlan Sprague-Dawley rat assessed as intact growth of prostate at 0.00001 mg/kg, po after 14 days; format: functional, Prostate gland; conditions: dose 1e-05 mg/kg
Rattus norvegicus [8] = assay: Anabolic activity in castrated male Harlan Sprague-Dawley rat assessed as intact growth of prostate at 0.01 mg/kg, po after 14 days; format: functional, Prostate gland
Rattus norvegicus [9] = assay: Anabolic activity in castrated male Harlan Sprague-Dawley rat assessed as intact growth of Levator ani muscle at 0.00001 mg/kg, po after 14 days; format: functional; conditions: dose 1e-05 mg/kg
Rattus norvegicus [10] = assay: Anabolic activity in po dosed castrated male Harlan Sprague-Dawley rat assessed as intact growth of prostate after 14 days; format: functional; conditions: Prostate gland, 336 h
Rattus norvegicus [11] = assay: Anabolic activity in sc dosed castrated male Harlan Sprague-Dawley rat assessed as intact growth of Levator ani muscle after 14 days; format: functional; conditions: 336 h
Rattus norvegicus [12] = assay: Anabolic activity in po dosed castrated male Harlan Sprague-Dawley rat assessed as intact growth of Levator ani muscle after 14 days; format: functional; conditions: 336 h
Rattus norvegicus [13] = assay: Anabolic activity in castrated male Harlan Sprague-Dawley rat assessed as intact growth of Levator ani muscle at 0.001 mg/kg, po after 14 days; format: functional
Rattus norvegicus [14] = assay: Anabolic activity in castrated male Harlan Sprague-Dawley rat assessed as intact growth of Levator ani muscle at 0.1 mg/kg, po after 14 days; format: functional
Rattus norvegicus [15] = assay: Anabolic activity in castrated male Harlan Sprague-Dawley rat assessed as intact growth of prostate at 0.1 mg/kg, po after 14 days; format: functional, Prostate gland
Rattus norvegicus [16] = assay: Anabolic activity in castrated male Harlan Sprague-Dawley rat assessed as intact growth of Levator ani muscle at 0.3 mg/kg, po after 14 days; format: functional
Rattus norvegicus [17] = assay: Anabolic activity in castrated male Harlan Sprague-Dawley rat assessed as intact growth of prostate at 0.03 mg/kg, po after 14 days; format: functional, Prostate gland
Rattus norvegicus [18] = assay: Anabolic activity in castrated male Harlan Sprague-Dawley rat assessed as intact growth of Levator ani muscle at 0.0001 mg/kg, po after 14 days; format: functional
Rattus norvegicus [19] = assay: Anabolic activity in castrated male Harlan Sprague-Dawley rat assessed as intact growth of prostate at 0.001 mg/kg, po after 14 days; format: functional, Prostate gland
[20] = Chemical stability in 0.1N HCl assessed as drug remaining after 24 hrs; format: physicochemical; conditions: read-out: Stability
How it was run: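 Compound held in solution in 0.1 N HCl at 37 °C for 24 h, used as a model of gut pH; the percentage of intact compound remaining at 24 h was the read-out.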

Rattus norvegicus [21] = assay: Anabolic activity in castrated male Harlan Sprague-Dawley rat assessed as intact growth of Levator ani muscle at 0.01 mg/kg, po after 14 days; format: functional
Rattus norvegicus [22] = assay: Anabolic activity in castrated male Harlan Sprague-Dawley rat assessed as intact growth of prostate at 0.0001 mg/kg, po after 14 days; format: functional, Prostate gland
[23] = AUC in rat at 5 mg/kg, po; format: ADME, organism-based; set-up: dose 5 mg/kg, route oral; conditions: plasma
[24] = Aqueous solubility of the compound; format: physicochemical
Androgen receptor [25] = target: T1, Androgen receptor; assay: […] at rat AR expressed in mouse skeletal muscle C2C12 cells assessed as transcriptional activation after 24 hrs by androgen-specific response element driven luciferase reporter gene assay; format: functional, cell-based

Structure (SMILES)	EC50 (Androgen receptor [1]) [nM]	Ki (Androgen receptor [2]) [nM]	other results
Cc1c(/N=C2\O[C@H](C(F)(F)F)[C@@H]3[C@@H](O)CCN23)ccc(C#N)c1Cl	19	0.2	–
Cc1c(/N=C2\N(C(N)=O)C[C@@H]3[C@H](O)CCN23)ccc(C#N)c1Cl	–	19	EC50 (Androgen receptor [3]): Active
Cc1c(/N=C2\O[C@@H](C(F)(F)F)[C@@H]3[C@H](O)CCN23)ccc(C#N)c1Cl	1.4	0.3	–
Cc1c(/N=C2\O[C@H](C(F)(F)F)[C@@H]3[C@H](O)CCN23)ccc(C#N)c1Cl	1.1	2.3	–
Cc1c(/N=C2\OC[C@@H]3[C@H](O)CCN23)ccc(C#N)c1Cl	4.8	0.8	–
Cc1c(/N=C2\N(C)C[C@@H]3[C@H](O)CCN23)ccc(C#N)c1Cl	44	1.9	–
Cc1c(/N=C2\O[C@@H](C(F)(F)F)[C@@H]3[C@@H](O)CCN23)ccc(C#N)c1Cl	0.2	0.3	Activity (Rattus norvegicus [4]): 104.5%; Activity (Rattus norvegicus [5]): 103.5%; ED50 (Rattus norvegicus [6]): 0.42 mg/kg; Activity (Rattus norvegicus [7]): 2.6%; Activity (Rattus norvegicus [8]): 38.8%; Activity (Rattus norvegicus [9]): 21%; ED50 (Rattus norvegicus [10]): 0.0143 mg/kg; ED50 (Rattus norvegicus [11]): 0.21 mg/kg; ED50 (Rattus norvegicus [12]): 0.0009 mg/kg; Activity (Rattus norvegicus [13]): 59%; Activity (Rattus norvegicus [14]): 100.5%; Activity (Rattus norvegicus [15]): 103%; Activity (Rattus norvegicus [16]): 103.9%; Activity (Rattus norvegicus [17]): 72.9%; Activity (Rattus norvegicus [18]): 25%; Activity (Rattus norvegicus [19]): 9.5%; remaining at 24 h [20]: 0.41%; Activity (Rattus norvegicus [21]): 109.3%; Activity (Rattus norvegicus [22]): 3.6%; AUC [23]: 5.8 µM·h
Cc1c(N2C(NC#N)N3CC[C@H](O)[C@H]3[C@@H]2C)ccc(C#N)c1Cl (stereo partly specified)	1110	17	–
Cc1c(/N=C2\OC(C(C)C)[C@@H]3[C@H](O)CCN23)ccc(C#N)c1Cl (single isomer, unassigned)	3.7	0.7	–
Cc1c(N2C(=O)[C@@H]3[C@H](O)CCN3C2=O)ccc(C#N)c1Cl	–	–	solubility [24]: 19 µg/mL (≈ 62.1 µM)
Cc1c(N2C[C@@H]3[C@H](O)CCN3C2=O)ccc(C#N)c1Cl	6.4	6	–
Cc1c(/N=C2\NC[C@@H]3[C@H](O)CCN23)ccc(C#N)c1Cl	–	10	EC50 (Androgen receptor [25]): 1800 nM
Cc1c(/N=C2\OC[C@@H]3[C@@H](O)CCN23)ccc(C#N)c1Cl	14	0.3	–
CC[C@H]1[C@@H]2[C@@H](O)CCN2C(=O)N1c1ccc(C#N)c(Cl)c1C	1.8	–	–
